Test results: ChEMBL document CHEMBL4196017, “Design, synthesis and identification of silicon-containing HCV NS5A inhibitors with pan-genotype activity” (Eur J Med Chem, 2018); call rule not given here

How the values were obtained:
[1] = Cytotoxicity against HUVEC assessed as growth inhibition at 50 uM relative to control; type: cell-based; settings: human, read-out: GI
In short: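 HUVEC from healthy donors exposed to compound at 50 µM; percent inhibition reported as mean of n = 3.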

[2] = Protein binding in mouse plasma at 10 uM after 6 hrs by UPLC-MS/MS based equilibrium dialysis method; type: ADME, cell-free; settings: read-out: PPB (converted)
In short: (§1)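 Equilibrium dialysis: plasma (pH 7.4) preincubated 15 min at 37 °C, spiked with compound at 1 or 10 µM (0.5% DMSO final); dialysed against 100 mM phosphate buffer pH 7.4, 6 h at 37 °C, 100 rpm; donor and receiver samples analysed by UPLC-MS/MS.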

[3] = Efflux ratio of apparent permeability in human Caco2 cells after 90 mins by UPLC-MS/MS analysis; type: ADME, cell-based; settings: Caco-2
In short: (§2)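 Caco-2 cells on Transwell inserts grown 21-23 days to TEER ≥200 Ω cm²; rinsed with warm HBSS, preincubated 30 min at 37 °C in 2% BSA with or without inhibitor; compound in 2% BSA added apical or basolateral, 90 min at 37 °C; receiver sampled, UPLC-MS/MS; duplicate; Papp calculated.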

[4] = Ratio of drug uptake in Sprague-Dawley rat liver to plasma at 10 mg/kg, ig administered as single dose measured after 2 hrs by UPLC-MS/MS analysis; type: ADME, organism-based; settings: po
[5] = Half life in mouse at 10 mg/kg, ig administered as single dose by UPLC-MS/MS analysis; type: ADME, organism-based; settings: in vivo, po
In short: (§3)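 Adult male mice (12 h light-dark, 22 °C, 55% humidity) fasted 12 h with free water, then given a single 10 mg/kg intragastric dose; plasma concentrations by UPLC-MS/MS; PK parameters calculated by software.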

[6] = Protein binding in mouse plasma at 1 uM after 6 hrs by UPLC-MS/MS based equilibrium dialysis method; type: ADME, cell-free; settings: read-out: PPB (converted); in short: as §1
[7] = Protein binding in rat plasma at 1 uM after 6 hrs by UPLC-MS/MS based equilibrium dialysis method; type: ADME, cell-free; settings: read-out: PPB (converted); in short: as §1
[8] = Metabolic stability in rat liver microsomes assessed as parent compound remaining at 0.2 uM preincubated for 5 mins followed by NADPH addition measured up to 60 mins by UPLC-MS/MS analysis; type: ADME, microsome; settings: read-out: Stability
In short: (§4)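 Pooled mouse, rat or human liver microsomes 0.2 mg/mL with 1 mM NADPH, 5 mM MgCl2, 100 mM potassium phosphate pH 7.4 and 0.2 µM compound; 5-min preincubation at 37 °C, NADPH start, sampled at 5, 15, 30, 60 min; ice-cold acetonitrile stop; UPLC-MS/MS; percent parent remaining at 60 min.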

[9] = Apparent permeability from apical to basolateral side in human Caco2 cells after 90 mins by UPLC-MS/MS analysis; type: ADME, cell-based; settings: Caco-2; in short: as §2
[10] = Apparent permeability from basolateral to apical side in human Caco2 cells after 90 mins by UPLC-MS/MS analysis; type: ADME, cell-based; settings: Caco-2; in short: as §2
[11] = Protein binding in dog plasma at 1 uM after 6 hrs by UPLC-MS/MS based equilibrium dialysis method; type: ADME, cell-free, Canis lupus familiaris; settings: read-out: PPB (converted); in short: as §1
Cytochrome P450 2C9 = Cytochrome P450 2C9 (Homo sapiens, UniProt P11712); assay: Inhibition of CYP2C9 in human liver microsomes at 1 to 10 uM using tolbutamide as substrate preincubated for 5 mins followed by NADPH addition measured after 30 mins by UPLC-MS/MS analysis relative to control; type: ADME; settings: 0.5 h
[12] = AUC (0 to t) in mouse at 10 mg/kg, ig administered as single dose by UPLC-MS/MS analysis; type: ADME, organism-based; settings: in vivo, po; in short: as §3
[13] = Protein binding in rat plasma at 10 uM after 6 hrs by UPLC-MS/MS based equilibrium dialysis method; type: ADME, cell-free; settings: read-out: PPB (converted); in short: as §1
Cytochrome P450 3A4 = Cytochrome P450 3A4 (Homo sapiens, UniProt P08684); assay: Inhibition of CYP3A4 in human liver microsomes at 1 to 10 uM using midazolam as substrate preincubated for 5 mins followed by NADPH addition measured after 30 mins by UPLC-MS/MS analysis relative to control; type: ADME; settings: 0.5 h
[14] = AUC (0 to t) in beagle dog at 2 mg/kg, po administered as single dose by UPLC-MS/MS analysis; type: ADME, organism-based, Canis lupus familiaris; settings: in vivo
[15] = Ratio of drug uptake in Sprague-Dawley rat liver to plasma at 10 mg/kg, ig administered as single dose measured after 24 hrs by UPLC-MS/MS analysis; type: ADME, organism-based; settings: po
[16] = Tmax in beagle dog at 2 mg/kg, po administered as single dose by UPLC-MS/MS analysis; type: ADME, organism-based, Canis lupus familiaris; settings: in vivo
[17] = Metabolic stability in human liver microsomes assessed as parent compound remaining at 0.2 uM preincubated for 5 mins followed by NADPH addition measured up to 60 mins by UPLC-MS/MS analysis; type: ADME, microsome; settings: read-out: Stability; in short: as §4
[18] = Cmax in beagle dog at 2 mg/kg, po administered as single dose by UPLC-MS/MS analysis; type: ADME, organism-based, Canis lupus familiaris; design: dose 2 mg/kg, route oral; settings: in vivo
Cytochrome P450 2A6 = target: T1, Cytochrome P450 2A6 (Homo sapiens, UniProt P11509); assay: Inhibition of CYP2A6 in human liver microsomes at 1 to 10 uM using coumarin as substrate preincubated for 5 mins followed by NADPH addition measured after 30 mins by UPLC-MS/MS analysis relative to control; type: ADME; settings: 0.5 h
T1 sequence (P11509 whole entry): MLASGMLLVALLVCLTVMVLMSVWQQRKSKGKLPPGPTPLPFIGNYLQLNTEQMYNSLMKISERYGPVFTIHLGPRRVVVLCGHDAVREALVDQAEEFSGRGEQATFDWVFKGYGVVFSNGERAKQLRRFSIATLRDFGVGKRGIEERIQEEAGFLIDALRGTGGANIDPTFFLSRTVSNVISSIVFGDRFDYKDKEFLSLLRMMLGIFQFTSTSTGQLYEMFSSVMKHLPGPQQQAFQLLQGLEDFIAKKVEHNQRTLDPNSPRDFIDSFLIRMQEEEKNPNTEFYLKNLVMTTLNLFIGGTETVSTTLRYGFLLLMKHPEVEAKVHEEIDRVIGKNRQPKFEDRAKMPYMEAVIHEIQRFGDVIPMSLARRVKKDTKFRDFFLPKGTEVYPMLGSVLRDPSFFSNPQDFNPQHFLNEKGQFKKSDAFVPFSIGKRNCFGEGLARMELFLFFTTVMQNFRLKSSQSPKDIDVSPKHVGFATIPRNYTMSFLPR

[19] = Tmax in mouse at 10 mg/kg, ig administered as single dose by UPLC-MS/MS analysis; type: ADME, organism-based; settings: in vivo, po; in short: as §3
Cytochrome P450 2D6 = Cytochrome P450 2D6 (Homo sapiens, UniProt P10635); assay: Inhibition of CYP2D6 in human liver microsomes at 1 to 10 uM using dextromethorphan as substrate preincubated for 5 mins followed by NADPH addition measured after 30 mins by UPLC-MS/MS analysis relative to control; type: ADME; settings: 0.5 h
Cytochrome P450 2D6, sequence (P10635 whole entry): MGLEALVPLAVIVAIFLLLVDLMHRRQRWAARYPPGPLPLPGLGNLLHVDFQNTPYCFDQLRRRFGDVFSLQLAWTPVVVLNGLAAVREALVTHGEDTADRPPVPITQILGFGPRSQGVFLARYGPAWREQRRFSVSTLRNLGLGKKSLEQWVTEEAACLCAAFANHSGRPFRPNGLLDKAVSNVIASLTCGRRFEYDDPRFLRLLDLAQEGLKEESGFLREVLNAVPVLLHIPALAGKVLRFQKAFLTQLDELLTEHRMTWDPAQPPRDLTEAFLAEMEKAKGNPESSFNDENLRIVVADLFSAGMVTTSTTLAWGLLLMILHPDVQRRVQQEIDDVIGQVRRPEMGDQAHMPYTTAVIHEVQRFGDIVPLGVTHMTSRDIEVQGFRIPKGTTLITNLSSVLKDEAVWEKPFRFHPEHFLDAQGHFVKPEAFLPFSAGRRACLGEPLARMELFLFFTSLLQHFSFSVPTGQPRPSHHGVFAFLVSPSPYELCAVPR

Cytochrome P450 3A4, sequence (P08684 whole entry): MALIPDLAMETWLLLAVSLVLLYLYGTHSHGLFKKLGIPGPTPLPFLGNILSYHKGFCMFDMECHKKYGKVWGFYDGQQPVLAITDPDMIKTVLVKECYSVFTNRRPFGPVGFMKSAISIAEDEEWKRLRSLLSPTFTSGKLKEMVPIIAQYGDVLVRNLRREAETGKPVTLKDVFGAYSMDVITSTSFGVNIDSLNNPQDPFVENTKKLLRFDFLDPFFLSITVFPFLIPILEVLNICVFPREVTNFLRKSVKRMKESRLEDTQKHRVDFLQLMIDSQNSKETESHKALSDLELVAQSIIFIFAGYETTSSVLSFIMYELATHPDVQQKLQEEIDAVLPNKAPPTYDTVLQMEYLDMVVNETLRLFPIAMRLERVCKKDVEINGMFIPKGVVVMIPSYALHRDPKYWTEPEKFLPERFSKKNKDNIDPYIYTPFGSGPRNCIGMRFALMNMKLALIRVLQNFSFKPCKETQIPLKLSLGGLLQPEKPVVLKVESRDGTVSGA
Cytochrome P450 2C9, sequence (P11712 whole entry): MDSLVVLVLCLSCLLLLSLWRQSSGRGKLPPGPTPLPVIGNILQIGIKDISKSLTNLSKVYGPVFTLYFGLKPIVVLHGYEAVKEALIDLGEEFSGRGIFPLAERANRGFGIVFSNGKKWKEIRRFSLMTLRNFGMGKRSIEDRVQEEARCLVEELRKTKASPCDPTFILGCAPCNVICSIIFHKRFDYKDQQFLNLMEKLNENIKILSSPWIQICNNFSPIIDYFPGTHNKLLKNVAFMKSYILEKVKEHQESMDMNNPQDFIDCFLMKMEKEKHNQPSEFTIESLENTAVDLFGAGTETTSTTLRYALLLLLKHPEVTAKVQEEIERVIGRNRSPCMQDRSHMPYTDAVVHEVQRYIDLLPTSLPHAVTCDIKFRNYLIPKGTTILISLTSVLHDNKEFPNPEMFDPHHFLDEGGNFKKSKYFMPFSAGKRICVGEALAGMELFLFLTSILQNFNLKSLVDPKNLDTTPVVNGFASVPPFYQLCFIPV

## CC[Si](CC)(CC)c1ccc(N2[C@H](c3ccc(NC(=O)[C@@H]4CCCN4C(=O)[C@@H](NC(=O)OC)C(C)C)cc3)CC[C@H]2c2ccc(NC(=O)[C@@H]3CCCN3C(=O)[C@@H](NC(=O)OC)C(C)C)cc2)cc1
[1]
  inhibition at 50 µM: 16.6%
[2]
  fraction unbound at 6 h, 10 µM: 0.00011
[3]
  efflux ratio at 1.5 h: 0.8
[4]
  Kp at 2 h: 28.1
[5]
  half-life: 22.5 h
[6]
  fraction unbound at 6 h, 1 µM: 8e-05
[7]
  fraction unbound at 6 h, 1 µM: 9e-05
[8]
  remaining at 1 h, 0.2 µM: 98%
[9]
  Papp A→B at 1.5 h: 0.07 ×10⁻⁶ cm/s
[10]
  Papp B→A at 1.5 h: 0.05 ×10⁻⁶ cm/s
[11]
  fraction unbound at 6 h, 1 µM: 4e-05
Cytochrome P450 2C9
  inhibition (INH): Not Active
[12]
  AUC(0-t): 3040 ng·h/mL
[13]
  fraction unbound at 6 h, 10 µM: 0.00017
Cytochrome P450 3A4
  inhibition (INH): Not Active
[14]
  AUC(0-t): 605 ng·h/mL
[15]
  Kp at 24 h: 31.9
[16]
  Tmax: 10.5 h
[17]
  remaining at 1 h, 0.2 µM: 85.6%
[18]
  Cmax: 29.2 ng/mL
Cytochrome P450 2A6
  inhibition (INH): Not Active
[19]
  Tmax: 3 h
Cytochrome P450 2D6
  inhibition (INH): Not Active

## COC(=O)N[C@H](C(=O)N1CCC[C@H]1C(=O)Nc1ccc([C@@H]2CC[C@@H](c3ccc(NC(=O)[C@@H]4CCCN4C(=O)[C@@H](NC(=O)OC)C(C)C)cc3)N2c2ccc(C(C)(C)C)cc2)cc1)C(C)C [OMBITASVIR]
[1]
  inhibition at 50 µM: 11.8%
[2]
  fraction unbound at 6 h, 10 µM: 1e-05
[3]
  efflux ratio at 1.5 h: 6.7
[4]
  Kp at 2 h: 24.6
[5]
  half-life: 7.7 h
[6]
  fraction unbound at 6 h, 1 µM: 4e-05
[7]
  fraction unbound at 6 h, 1 µM: 2e-05
[8]
  remaining at 1 h, 0.2 µM: 101%
[9]
  Papp A→B at 1.5 h: 0.08 ×10⁻⁶ cm/s
[10]
  Papp B→A at 1.5 h: 0.54 ×10⁻⁶ cm/s
[11]
  fraction unbound at 6 h, 1 µM: 2e-05
Cytochrome P450 2C9
  inhibition (INH): Not Active
[12]
  AUC(0-t): 6480 ng·h/mL
[13]
  fraction unbound at 6 h, 10 µM: 1e-05
Cytochrome P450 3A4
  inhibition (INH): Not Active
[14]
  AUC(0-t): 188 ng·h/mL
[15]
  Kp at 24 h: 22.3
[16]
  Tmax: 8.3 h
[17]
  remaining at 1 h, 0.2 µM: 96.2%
[18]
  Cmax: 15.7 ng/mL
Cytochrome P450 2A6
  inhibition (INH): Not Active
[19]
  Tmax: 3 h
Cytochrome P450 2D6
  inhibition (INH): Not Active
